Test results reported in ChEMBL document CHEMBL2346664, “Synthesis, characterization and in vitro anticancer evaluation of novel 1,2,4-triazolin-3-one derivatives” (2013).

Key:
Assay type in all cases: functional
[1] = test system: SN12C; assay: Growth inhibition of human SN12C cells assessed as cell growth at 10 '-5 M after 48 hrs by sulforhodamine B assay; settings: read-out: Activity
[2] = test system: SK-MEL-28; assay: Growth inhibition of human SK-MEL-28 cells assessed as cell growth at 10 '-8 M after 48 hrs by sulforhodamine B assay; settings: SK-MEL-28, 48 h, read-out: Activity
[3] = test system: NCI-H460; assay: Growth inhibition of human NCI-H460 cells assessed as cell growth at 10 '-7 M after 48 hrs by sulforhodamine B assay; settings: NCI-H460, 48 h, read-out: Activity
[4] = test system: TK-10; assay: Growth inhibition of human TK10 cells assessed as cell growth at 10 '-5 M after 48 hrs by sulforhodamine B assay; settings: TK-10, 48 h, read-out: Activity
[5] = Growth inhibition of human […] cells after 48 hrs by sulforhodamine B assay
Summary of the method: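 NCI 60-cell-line five-dose screen at 0.01, 0.1, 1, 10 and 100 µM final. Cells were plated at 5,000–40,000/well and grown 24 h at 37 °C, 5% CO2, then exposed to drug continuously for 48 h. Adherent cells were fixed with cold TCA (10% final) and stained with SRB; absorbance read at 515 nm. GI50 is the concentration where [(Ti-Tz)/(C-Tz)]×100 = 50, with Tz plates fixed at drug addition.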

[6] = test system: SF-295; assay: Growth inhibition of human SF295 cells assessed as cell growth at 10 '-6 M after 48 hrs by sulforhodamine B assay; settings: SF-295, 48 h, read-out: Activity
[7] = test system: IGROV-1; assay: Growth inhibition of human IGROV1 cells assessed as cell growth at 10 '-5 M after 48 hrs by sulforhodamine B assay; settings: IGROV-1, 48 h, read-out: Activity
[8] = test system: HCT-15; assay: Growth inhibition of human HCT15 cells assessed as growth inhibition at 10 uM after 48 hrs by sulforhodamine B assay; settings: HCT-15, 48 h, read-out: GI
[9] = test system: UO-31; assay: Growth inhibition of human UO31 cells assessed as cell growth at 10 '-6 M after 48 hrs by sulforhodamine B assay; settings: UO-31, 48 h, read-out: Activity
[10] = test system: A498; assay: Growth inhibition of human A498 cells assessed as cell growth at 10 '-6 M after 48 hrs by sulforhodamine B assay; settings: A498, 48 h, read-out: Activity
Summary of the method: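 Percent growth at each of the five concentrations of the 48 h continuous-exposure NCI SRB screen. Drug stocks were in DMSO at 400× the top final concentration and diluted in medium with gentamicin. Growth was calculated as [(Ti-Tz)/(C-Tz)]×100 when Ti ≥ Tz, or [(Ti-Tz)/Tz]×100 when Ti < Tz. Tz plates were fixed at drug addition; untreated wells served as control. Absorbance was read at 515 nm.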

[11] = test system: SNB-75; assay: Growth inhibition of human SNB75 cells assessed as cell growth at 10 '-7 M after 48 hrs by sulforhodamine B assay; settings: SNB-75, 48 h, read-out: Activity
[12] = test system: DU-145; assay: Growth inhibition of human DU145 cells after 48 hrs by sulforhodamine B assay; settings: DU-145, 48 h
Summary of the method: (§1)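 NCI 60-cell-line five-dose screen. Cells were plated at 5,000–40,000/well by doubling time and grown 24 h at 37 °C, 5% CO2. Time-zero plates were TCA-fixed. Drug from DMSO stock was tested at 0.01, 0.1, 1, 10 and 100 µM final for 48 h continuous exposure. Read-out was SRB at 515 nm. GI50 is the concentration giving 50% reduction in net protein increase versus untreated control.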

[13] = test system: UO-31; assay: Growth inhibition of human UO31 cells assessed as growth inhibition at 10 uM after 48 hrs by sulforhodamine B assay; settings: UO-31, 48 h, read-out: GI
[14] = test system: OVCAR-8; assay: Growth inhibition of human OVCAR8 cells assessed as cell growth at 10 '-7 M after 48 hrs by sulforhodamine B assay; settings: OVCAR-8, 48 h, read-out: Activity
[15] = test system: HT-29; assay: Growth inhibition of human HT-29 cells assessed as cell growth at 10 '-4 M after 48 hrs by sulforhodamine B assay; settings: HT-29, 48 h, read-out: Activity
[16] = Growth inhibition of human EKVX cells after 48 hrs by sulforhodamine B assay; summary of the method: as §1
[17] = test system: LOX IMVI; assay: Growth inhibition of human LOXIMVI cells assessed as cell growth at 10 '-6 M after 48 hrs by sulforhodamine B assay; settings: read-out: Activity
[18] = test system: SF-295; assay: Growth inhibition of human SF295 cells after 48 hrs by sulforhodamine B assay; settings: SF-295, 48 h
[19] = test system: HOP-62; assay: Growth inhibition of human HOP62 cells assessed as cell growth at 10 '-7 M after 48 hrs by sulforhodamine B assay; settings: HOP-62, 48 h, read-out: Activity
[20] = test system: SNB-19; assay: Growth inhibition of human SNB19 cells assessed as cell growth at 10 '-4 M after 48 hrs by sulforhodamine B assay; settings: SNB-19, 48 h, read-out: Activity
[21] = Growth inhibition of human […] cells assessed as cell growth at 10 uM after 48 hrs by sulforhodamine B assay; settings: read-out: Activity
Summary of the method: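 NCI-60 primary screen at a single dose of 10^-5 M. Output is mean growth percent of treated cells relative to untreated controls, where values between 0 and 100 indicate growth inhibition and values below 0 indicate cytotoxicity. Cells were plated 24 h before drug, incubated 48 h at 37 °C, 5% CO2, and stained with SRB after TCA fixation. Suspension cells were fixed with 80% TCA (16% final).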

[22] = Growth inhibition of human NCI-ADR-RES cells assessed as cell growth at 10 '-5 M after 48 hrs by sulforhodamine B assay; settings: read-out: Activity
[23] = test system: SN12C; assay: Growth inhibition of human SN12C cells after 48 hrs by sulforhodamine B assay
[24] = test system: SK-MEL-28; assay: Growth inhibition of human SK-MEL-28 cells assessed as cell growth at 10 '-5 M after 48 hrs by sulforhodamine B assay; settings: SK-MEL-28, 48 h, read-out: Activity
[25] = test system: OVCAR-3; assay: Growth inhibition of human OVCAR3 cells assessed as cell growth at 10 '-8 M after 48 hrs by sulforhodamine B assay; settings: OVCAR-3, 48 h, read-out: Activity
[26] = test system: SF-268; assay: Growth inhibition of human SF268 cells assessed as cell growth at 10 '-8 M after 48 hrs by sulforhodamine B assay; settings: SF-268, 48 h, read-out: Activity
[27] = test system: MOLT-4; assay: Growth inhibition of human MOLT4 cells assessed as cell growth at 10 '-5 M after 48 hrs by sulforhodamine B assay; settings: MOLT-4, 48 h, read-out: Activity
[28] = test system: M14; assay: Growth inhibition of human M14 cells assessed as cell growth at 10 '-4 M after 48 hrs by sulforhodamine B assay; settings: M14, 48 h, read-out: Activity
[29] = read-out: LD50 (the source's name)

Compound `Cc1cc(=O)oc2cc(OCCn3c(C)nn(-c4ccc(Cl)cc4)c3=O)ccc12` has a growth at 10 µM [1] of 39%, a growth at 0.01 µM [2] of 105% and a growth at 0.1 µM [3] of 99%. For the same compound, the growth at 10 µM [4] was 58%, the GI50 [5] was 5700 nM and the TGI [5] was > 1000 nM. For the same compound, the CC50 [5, 29] was > 1000 nM, the growth at 1 µM [6] was 74% and the growth at 10 µM [7] was 61%. For the same compound, the inhibition of growth at 10 µM [8] was 82.3%, the growth at 1 µM [9] was 74% and the growth at 1 µM [10] was 52%. For the same compound, the growth at 0.1 µM [11] was 79%, the GI50 [12] was 3900 nM and the TGI [12] was > 1000 nM. The CC50 [12, 29] was > 1000 nM, the inhibition of growth at 10 µM [13] was 57.2% and the growth at 0.1 µM [14] was 98%. The growth at 100 µM [15] was 9%, the GI50 [16] was 1000 nM and the TGI [16] was > 1000 nM. For the same compound, the CC50 [16, 29] was > 1000 nM, the growth at 1 µM [17] was 74% and the GI50 [18] was 4730 nM. The TGI [18] was > 1000 nM, the CC50 [18, 29] was > 1000 nM and the growth at 0.1 µM [19] was 103%. The growth at 100 µM [20] was 20%, the growth at 10 µM [21] was 32.9% and the growth at 10 µM [22] was 10%. For the same compound, the GI50 [23] was 5540 nM, the TGI [23] was > 1000 nM and the CC50 [23, 29] was > 1000 nM. It also gave a growth at 10 µM [24] of 33%, a growth at 0.01 µM [25] of 111% and a growth at 0.01 µM [26] of 104%. The growth at 10 µM [27] was 26% and the growth at 100 µM [28] was 28%.
